Screens as filed in PubChem BioAssay.
OXTR potentiate: potentiates the human oxytocin receptor response; P30559; CHO-OTR cells, Fluo-8 calcium fluorescence, potentiator mode; 0% = oxytocin EC15, 100% = EC100; activation, % at 3 µM; actives 0.061% (n = 320,000);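 active = activation above that plate's cutoff, the mean activation of tested compounds plus 3 SD, cut at about 6.6% in these data, passing the limit was not always enough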
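System: human OTR in CHO cells; Also added: sub-maximal oxytocin, roughly EC15; Timing: compound 6 min at room temperature before oxytocin, 100 s read; Technique: Fluo-8 intracellular calcium fluorescence, ex 470-495, em 515-575 nm; Controls: oxytocin EC15 low and EC100 high; Replication: singlicate.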
OXTR agonist: activates the human oxytocin receptor. P30559. CHO-OTR cells, Fluo-8 calcium fluorescence; normalized: DMSO 0%, oxytocin 100%. activation, % at 3 µM. actives 0.32% (n = 320,000). AID 2435;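 active = activation above the mean of all tested compounds plus 3 SD, cutoff set per screening run, cut at about 20% in these data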;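 note: peak over basal fluorescence ratio from a 100 s FLIPR kinetic read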
TAAR1 antag: human TAAR1 antagonism | AID 624466 | inhibition, % at 3 µM | actives 1.5% (n = 360,000) | CHO RD-HGA16 TAAR1, Fluo-8 calcium fluorescence, antagonist;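 active = inhibition above a per-plate cutoff, the mean inhibition of test compounds on that plate plus 3 SD, cut at about 49% in these data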
Target sequence (Q96RJ0 whole entry, looked up): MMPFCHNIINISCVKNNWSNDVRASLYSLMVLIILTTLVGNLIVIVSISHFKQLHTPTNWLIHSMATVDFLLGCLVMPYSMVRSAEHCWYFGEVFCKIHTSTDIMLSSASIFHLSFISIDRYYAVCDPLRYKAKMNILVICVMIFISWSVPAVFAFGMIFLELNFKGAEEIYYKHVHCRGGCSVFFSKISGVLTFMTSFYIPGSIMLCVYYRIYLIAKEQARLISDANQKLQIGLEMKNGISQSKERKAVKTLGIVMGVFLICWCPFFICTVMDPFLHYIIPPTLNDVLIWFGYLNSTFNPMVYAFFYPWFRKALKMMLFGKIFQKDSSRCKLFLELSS
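Test system – hTAAR1-expressing CHO RD-HGA16 cells, Gα16-coupled · Also added – β-PEA at EC80 concentration, post-compound challenge · Compound – 3 µM, single point · Incubation – dye loading 75 min at 37 °C, then 30 min room temperature · Measured by – Fluo-8 intracellular calcium dye fluorescence, real-time kinetic reads · Benchmarks – vehicle and agonist controls · Replicates – singlicate, one well per test compound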
TAAR1 ag: human TAAR1 agonism. Q96RJ0. CHO RD-HGA16 TAAR1, Fluo-8 calcium fluorescence; vehicle wells 0%, saturating PEA agonist 100%. activation, % at 3 µM. actives 0.99% (n = 360,000). AID 624467;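 active = activation above the mean activation of all test compounds in the run plus 3 SD, cut at about 38% in these data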
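System: CHO RD-HGA16 cells carrying human TAAR1 plus Gα16; Incubation: 17-24 h seeding, 75 min 37 °C dye, 30 min RT; Measured by: Fluo-8 fluorescence, 5 s baseline then 140 s kinetic read; Control set: DMSO and PEA EC100; Replication: single well for each compound.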
V1aR counter: V1a receptor agonism, counter-screen for OXTR agonists; P37288; CHO-V1R cells, Fluo-8 calcium fluorescence, agonist mode; 0% DMSO, 100% 3 nM vasopressin; activation, % at 3 µM; actives 0.25% (n = 320,000); AID 2797;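 active = activation above the mean activation of all tested compounds plus 3 SD, per screening run, cut at about 20% in these data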;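 note: signal is peak over basal fluorescence ratio across a 100 second FLIPR read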
Target sequence (P37288 whole entry, looked up): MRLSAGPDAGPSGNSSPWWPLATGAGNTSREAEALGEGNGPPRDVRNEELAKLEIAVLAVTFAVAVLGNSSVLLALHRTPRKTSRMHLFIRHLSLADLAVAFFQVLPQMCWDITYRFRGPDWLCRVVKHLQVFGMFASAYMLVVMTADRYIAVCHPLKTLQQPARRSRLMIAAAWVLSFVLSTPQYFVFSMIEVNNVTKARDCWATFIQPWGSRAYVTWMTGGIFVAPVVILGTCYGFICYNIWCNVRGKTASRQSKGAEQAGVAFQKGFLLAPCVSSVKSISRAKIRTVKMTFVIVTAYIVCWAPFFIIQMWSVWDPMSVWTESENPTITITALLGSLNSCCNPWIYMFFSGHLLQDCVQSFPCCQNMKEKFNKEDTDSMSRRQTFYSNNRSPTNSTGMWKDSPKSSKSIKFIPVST
Of the large screens only hits and unclear results are named; the others gave an inactive call. In the library only some 2.3% were active in any assay of this set; here they are far more common.

CC(C)c1ccc2c(c1)CCC1C(C)(CN)CCCC21C (stereo not drawn)	TAAR1 ag 39
O=C1COc2ccc(S(=O)(=O)N3CCN(c4ccccc4)CC3)cc2N1	none
Cc1ccc(NC(=O)CCC(=O)NNC(=O)c2ccccc2)c(C)c1	none
COc1cc(-c2cc(C(=O)N3CCN(c4ccccn4)CC3)c3ccccc3n2)cc(OC)c1OC	TAAR1 antag 50
CC1Sc2ccc(S(=O)(=O)N3CCC(C(=O)Nc4cccc(Cl)c4)CC3)cc2NC1=O (stereo not drawn)	TAAR1 antag 49
O=C(COc1ncnc2sccc12)Nc1cccc(S(=O)(=O)N2CCOCC2)c1	none
COc1ccc(-c2nn(-c3ccccc3)cc2C(=O)NCC2CCCO2)cc1 (stereo not drawn)	none
O=C(Nc1ccc(N=Nc2ccccc2)cc1)c1ccccc1Cl	TAAR1 antag 49
C/C(=N\NC(=O)c1ccccc1)c1ccccc1F	none
O=C(CSCc1ccc(Cl)cc1)N/N=C/c1ccc(OCC(=O)Nc2ccccc2)cc1	TAAR1 antag 57
COc1ccc(C(C)=O)cc1CSC(=S)N1CCSCC1	none (no result: OXTR potentiate, OXTR agonist, V1aR counter)
O=C1N[C@@H](c2ccccc2)COC(=O)[C@@H](Cc2ccc(F)cc2)C/C=C\C[C@@H]1CC(=O)N(CCO)Cc1ccccc1	OXTR agonist 43, TAAR1 antag 77, TAAR1 ag 39, V1aR counter 36
COc1ccc(NC(=S)c2ccncc2)cc1	TAAR1 ag 41
O=C1Nc2ccccc2C(=O)N(C2CCCC2)C1C(=O)NC1CC1 (stereo not drawn)	none (no result: OXTR potentiate, OXTR agonist, V1aR counter)
Cc1ccc(-c2cc(C(=O)Nc3ccncc3)c3ccccc3n2)cc1	none
COc1ccc(N2CCN(C(=O)c3ccc(C)c(NC(=O)C4=C(C)OCCS4)c3)CC2)cc1	none
CCC(=O)N1Cc2cc(C(=O)Nc3nccs3)nc(-c3cccc(-c4ccccc4OC)c3)c2[C@H]1CCO	TAAR1 antag 57 (no result: OXTR potentiate, OXTR agonist, V1aR counter)
CC(C)C(=O)Nc1ccc(N2CCOCC2)c(S(=O)(=O)Nc2ccccc2Cl)c1	TAAR1 antag 53
O=C(NN=C1CCCC1)c1sc2ccccc2c1Cl	none
Cc1ccc(NC(=O)N(Cc2ccco2)C(C)c2ccco2)cc1C (stereo not drawn)	none
CCCCc1c(-c2ccc(OC)cc2)ncn1CCc1ccccc1OC	TAAR1 antag 50 (no result: OXTR potentiate, OXTR agonist, V1aR counter)
CC(=O)N1CCN(c2ccccc2NC(=O)c2cc3ccccc3o2)CC1	TAAR1 antag 52
Cc1ccccc1NC(=O)c1cc(-c2ccco2)nc2ccccc12	TAAR1 antag 60 (no result: OXTR potentiate, OXTR agonist, V1aR counter)
CCOC(=O)C1CCCN(C(=O)Cc2ccc(C)cc2)C1 (stereo not drawn)	none
Cc1[nH]c2ccccc2c1C(=O)C(=O)NCCc1c[nH]c2ccccc12	TAAR1 antag 75, TAAR1 ag 45
O=C(CNC(=O)c1ccccc1)OCC(=O)c1c[nH]c2ccccc12	TAAR1 ag 40
CC(=O)c1ccc(NC(=O)COC(=O)c2c[nH]c3ccccc23)cc1	none
COc1ccc(/C=N/Nc2nc(-c3cccc(S(=O)(=O)N4CCCC4)c3)cs2)cc1OC	none
CCCc1ccc(-c2cc(C(=O)N3CCN(c4ccccn4)CC3)c3ccccc3n2)cc1	none
CC(C)(C)c1nnc(N/N=C/c2cc(Br)ccc2O)n(N)c1=O	TAAR1 antag 68
Cc1ccsc1/C=N/NC(=O)c1nnn(-c2nonc2N)c1CN(C)c1ccccc1	TAAR1 antag 49
CCc1nnc(N/N=C/c2cc(Br)c(O)cc2O)n1N	none
O=C(COC(=O)[C@@H]1CC(O)CN1S(=O)(=O)c1ccccc1[N+](=O)[O-])c1ccccc1 (stereo partly drawn)	none
CC(CC(=O)N1CCN(c2ccccc2)CC1)S(=O)(=O)c1ccc2c(c1)NC(=O)CO2 (stereo not drawn)	TAAR1 antag 53
O=C(CSCc1ccc(Br)cc1)NCCc1ccccc1	TAAR1 ag 40
Cc1ccc(S(=O)(=O)N2C[C@H]3C(=O)C[C@@H](c4ccccc4F)N(S(=O)(=O)c4ccc(C)cc4)[C@H]3C[C@H]2c2cccc3ccccc23)cc1	none (no result: OXTR potentiate, OXTR agonist, V1aR counter)
COc1ccc(C(O)c2nc(-c3cc4ccccc4o3)cs2)cc1 (stereo not drawn)	TAAR1 antag 49 (no result: OXTR potentiate, OXTR agonist, V1aR counter)
CCC(=O)NC(=S)NNC(=O)c1ccc(OC)cc1	none
CCOC(=O)Cc1csc(NC(=O)/C=C/c2ccc(Br)o2)n1	TAAR1 antag 49
CCc1ccc(OCC(=O)NC2CCCCC2)c(Br)c1	none
CCc1ccc(OCC(=O)NNC(=S)NC(=O)C2CC2)c(Br)c1	TAAR1 ag 40 (no result: OXTR potentiate, OXTR agonist, V1aR counter)
CCc1ccc(N(C(=O)CNC(=O)c2ccco2)C(C(=O)NCC2CCCO2)c2ccccc2)cc1 (stereo not drawn)	none
COc1ccc2nc(-c3ccccc3)cc(C(=O)OCC(=O)N3CCCCC3)c2c1	TAAR1 antag 56
Cc1c(C(=O)NCc2ccc3c(c2)OCO3)sc2nc(-c3ccccc3)cn12	none
CC(C(=O)Nc1cc([N+](=O)[O-])ccc1Cl)N1CCN(c2ccccc2O)CC1 (stereo not drawn)	none
O=C1CC2CCCN2C=C1I (stereo not drawn)	none
Clc1ccc(Cn2ncc3c(N4CCCC4)ncnc32)cc1	none
CCc1cccc(C)c1NC(=O)c1cc(-c2ccncc2)nc2ccccc12	TAAR1 antag 49 (no result: OXTR potentiate, OXTR agonist, V1aR counter)
CSC1=C(C#N)C(c2ccccc2Cl)C(C(=O)c2cccs2)C(O)(C(F)(F)F)N1 (stereo not drawn)	TAAR1 antag 51
